# Experimental data of several laboratories.
# Each line is one published result; the experiments were not run side by side.
# HTR1D: 5-hydroxytryptamine receptor 1D (HTR1D, Homo sapiens, UniProt P28221)
SMILES,target,assay,conditions,quantity,value
C[C@@]1(F)[C@H](O)[C@@H](COP(=O)(O)OP(=O)(O)OP(=O)(O)O)O[C@H]1n1ccc(=O)[nH]c1=O,"DNA polymerase subunit gamma-1 (POLG, Homo sapiens, UniProt P54098)","enzyme activity, inhibitor",,IC50,> 100 µM
O=C(CCCN1CCN(c2ccccc2)CC1)c1ccc(F)cc1,HTR1D,"ligand displacement, radioligand",,Ki,0.169 µM
CC[C@H]1NC(=O)[C@@H]2CSC(=N2)[C@H](Cc2ccccc2)N(C)C(=O)[C@@H]2CCCN2C(=O)[C@H](C(C)C)N(C)C(=O)[C@H](Cc2ccccc2)OC(=O)[C@H](C)[C@@H](C)NC(=O)[C@@H]([C@@H](C)O)NC(=O)[C@@H](CC(C)C)N(C)C(=O)[C@@H]2CSC1=N2,"Dipeptidyl peptidase 8 (Homo sapiens, UniProt Q6V1X1)","enzyme activity, inhibitor",,IC50,6.41 µM
O=C(CCCCCCNC(=O)c1cnc(N(c2ccccc2)c2ccccc2)nc1)NO,"ATP-dependent translocase ABCB1 (ABCB1, Homo sapiens, UniProt P08183)","ATPase activity, activator",cell membranes,EC50,~7.5 µM
COc1ccc(C(=O)CCN2CCN(c3ccccc3F)CC2)cc1,HTR1D,"ligand displacement, radioligand",,Ki,0.185 µM
CCCCCc1cc(O)c2c(c1)OC(C)(CCC=C(C)C)C=C2 (stereo not shown),"Polyunsaturated fatty acid 5-lipoxygenase (ALOX5, Homo sapiens, UniProt P09917)","enzyme activity in cells, inhibitor",,IC50,1.5 µM
CC(C)Cc1ccc([C@H](C)C(=O)O)cc1,"Histone acetyltransferase KAT2B (KAT2B, Homo sapiens, UniProt Q92831)","enzyme activity, inhibitor, mobility shift",,IC50,~6000 µM
NCCC[C@H](N)C(=O)O,"Arginase (Schistosoma mansoni, UniProt Q6WVP6)","enzyme activity, inhibitor, absorbance",,Ki,1900 µM
Cc1cccc(N2CCN(Cc3coc4ccc(Cl)cc4c3=O)CC2)c1C,HTR1D,"ligand displacement, radioligand",,Ki,0.546 µM
CSCC[C@H](NC(=O)[C@H](Cc1c[nH]c2ccccc12)NC(=O)CNC(=O)[C@H](Cc1ccc(O)cc1)NC(=O)[C@H](C)NC(=O)[C@@H](CCC(=O)O)NC(=O)CN1CCN(CC(=O)O)CCN(CC(=O)O)CCN(CC(=O)O)CC1)C(=O)N[C@@H](CC(=O)O)C(=O)N(C)[C@@H](Cc1ccccc1)C(N)=O,"Gastrin/cholecystokinin type B receptor (Rattus norvegicus, UniProt P30553)","ligand displacement, radioligand",,IC50,0.0226 µM
OC(c1ccc(F)cc1)C(F)(F)CCN1CCC(O)(c2ccc(Cl)cc2)CC1 (racemic),HTR1D,"cell-free assay, radioligand",,Ki,4.88 µM
O=C(NO)c1ccccc1,"Histone deacetylase 6, CD2 (hdac6, Danio rerio, UniProt F8W4B7)","enzyme activity, inhibitor, fluorescence",,IC50,3.42 µM
CC(C)[C@H](NC(=O)[C@H](CCCNC(=N)N)NC(=O)N[C@@H](Cc1ccccc1)C(=O)O)C(=O)N[C@H](C=O)CCCNC(=N)N,"Transmembrane protease serine 2 (TMPRSS2, Homo sapiens, UniProt O15393)","enzyme activity, inhibitor, fluorescence",pH 8,IC50,0.38 µM
Fc1ccc2onc(C3CCNCC3)c2c1,"Sodium-dependent serotonin transporter (Slc6a4, Rattus norvegicus, UniProt P31652)","ligand displacement, radioligand",,Ki,> 10 µM
COc1ccc(C(=O)CCN2CCN(c3ccccc3OC)CC2)cc1,HTR1D,"ligand displacement, radioligand",,Ki,0.062 µM
C[C@]12CCc3c(ccc4cc(O)ccc34)[C@@H]1CCC2=O,"ksi (Comamonas testosteroni, UniProt P00947)","enzyme activity, inhibitor, absorbance",,Ki,5 µM
